ARNT-TACC3 inh: disruptors of human ARNT/TACC3 interaction; Q9Y6A5; AlphaScreen His-ARNT PAS-B/GST-TACC3 binding, luminescence; TACC3 fragment carries E629A point mutation; inhibition, % at 9.99 µM; 0.66% of 390,000 active; AID 623870;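 active means mean inhibition of replicates at least 50% and at least half of replicates each reaching 50%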
CAL PDZ FP-1: human CAL PDZ-peptide interaction inhibition. Q9HD26. purified CAL PDZ, TMR-peptide fluorescence polarization, 1 h. inhibition, % at 20 µM. 0.02% of 330,000 active;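 active means highest replicate inhibition of at least 40%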
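Read-out basis: mP drop reported as inhibition | Assay system: Tagged CAL PDZ protein CerCALP, purified | Benchmarks: Unlabelled peptide for full inhibition, DMSO wells as neutral | Schedule: 1 h incubation at room temperature before polarization reading | Buffer or medium: Sodium phosphate/NaCl buffer pH 7.4 with TCEP, IgG, Thesit | Doses: Single point, 20 µM | Measured by: Fluorescence polarization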
CAL PDZ FP-2: inhibitors of human CAL PDZ peptide binding. 0.92% of 300,000 active. Q9HD26. inhibition, % at 24.9 µM. purified CAL PDZ, TMR-peptide fluorescence polarization, 1 h;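 active means mean inhibition of at least 30% with at least half of replicates also reaching 30%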
Numbers stand for hits; n = inactive; x = not tested or not shown; + = active, no number. This is a sample that favours compounds with a hit; in the whole collection about 1.2% have one here.

SMILES	ARNT-TACC3 inh	CAL PDZ FP-1	CAL PDZ FP-2
Cc1cccc(/C=N/NC(=O)CN2CCCCCCC2)c1	n	n	n
CCC(=O)N1[C@H](CN(CC)C(C)=O)[C@@H](c2ccc(-c3cccnc3)cc2)[C@@H]1CO	n	x	x
CN1CCN(CCC(=O)N/N=C/c2cc([N+](=O)[O-])ccc2OC(F)F)CC1	x	n	n
CCOc1ccccc1/C=N/NC(=O)c1cccc(S(=O)(=O)N(CC)CC)c1	n	n	x
O=[N+]([O-])c1ccc(O)c(/C=N/Nc2nn[nH]n2)c1	67	n	n
COc1cccc(NC(=O)c2ccc3nsnc3c2)c1	x	n	49.0
C[C@@H](NC(=O)C[C@H]1C=C[C@H](NC(=O)Nc2ccc3c(c2)OCO3)[C@H](CO)O1)c1ccccc1	n	x	x
Cc1cc(C(=O)NNS(=O)(=O)c2cc(C(=O)O)ccc2Cl)c(C)n1-c1ccccc1	n	n	39
C[C@@H]1CN([C@@H](C)CO)C(=O)c2cc(NC(=O)Nc3cccc4ccccc34)ccc2O[C@H]1CN(C)C(=O)NC1CCCCC1	n	x	x
CCCCC(=O)Nc1ccc(N2CCN(C(=O)CC)CC2)cc1	n	n	x
O=Cc1c(N2CCN(c3ccccc3)CC2)nc2ccccn2c1=O	x	n	n
COc1ccc(CNC(=O)C[C@@H]2C=C[C@H](NC(=O)Nc3ccc4c(c3)OCO4)[C@H](CO)O2)cc1	n	x	x
CCC(=O)Nc1ccc2c(c1)OC[C@@H](C)N(CC1CCOCC1)C[C@@H](C)[C@@H](OC)CN(C)C2=O	n	x	x
CC(C)NC(=O)N(C)C[C@@H]1Oc2cc(-c3cncnc3)ccc2S(=O)(=O)N([C@H](C)CO)C[C@H]1C	n	x	x
C(=N\Nc1nc2ccccc2[nH]1)/c1ccccc1	n	n	n
CO[C@@H]1CN(C)C(=O)c2cc(NC(=O)c3ccccc3)ccc2OC[C@@H](C)N(CC2CC2)C[C@H]1C	n	x	x
COc1cc2oc3ccccc3c(=O)c2cc1OC	n	n	n
O=C(NC1CCCCCCC1)c1cc([N+](=O)[O-])ccc1Cl	n	x	n
Cc1cc(C)cc(-c2nnc(SCC(=O)Nc3cc(C)on3)o2)c1	n	n	n
O=C(Cn1c2c(c(=O)n3ncnc13)CCC2)N/N=C/c1ccc(Cl)cc1	n	n	n
COc1cccc(C(c2c(C)[nH]n(-c3ccccc3)c2=O)c2c(C)[nH]n(-c3ccccc3)c2=O)c1O	n	n	n
C[C@@H]1CN([C@H](C)CO)C(=O)c2cccc(NS(=O)(=O)c3ccc(F)cc3)c2O[C@H]1CN(C)C	n	x	x
CCC(=O)NC(c1cccs1)c1cc([N+](=O)[O-])c2cccnc2c1O (stereo not given)	71	n	n
O=C(Nc1ccc2c(c1)CCC2)c1ncoc1-c1ccccc1F	x	n	68.7
COCC(=O)Nc1ccc2c(c1)[C@@H]1C[C@@H](CC(=O)NCc3cccc(F)c3)O[C@@H](CO)[C@@H]1O2	n	x	x
SMILES	ARNT-TACC3 inh	CAL PDZ FP-1	CAL PDZ FP-2
Cc1ccc(-c2cnc3c(c2)C(=O)N([C@H](C)CO)C[C@@H](C)[C@@H](CN(C)C(=O)c2cccc(F)c2)O3)cc1	n	x	x
O=C(CSc1ccc(-c2ccccn2)nn1)c1ccc([N+](=O)[O-])cc1	51.6	n	n
CN(C)C(=O)C[C@H]1CC[C@@H]2[C@@H](COc3ccc(NC(=O)C4CCOCC4)cc3C(=O)N2C)O1	n	x	x
Cc1noc(C)c1NC(=O)Nc1ccc2c(c1)C(=O)N([C@@H](C)CO)C[C@@H](C)[C@H](CN(C)C)OCCCC[C@H](C)O2	n	x	x
CC(C)NC(=O)Nc1ccc2c(c1)C(=O)N([C@H](C)CO)C[C@H](C)[C@@H](CN(C)C(=O)Nc1cccc3ccccc13)OCCCC[C@@H](C)O2	n	x	x
O=C(NCc1ccc2c(c1)OCO2)c1ccc(Cl)nc1	n	n	98.9
COc1ccc(CC(=O)Nc2ncc([N+](=O)[O-])s2)cc1OC	18	n	n
COc1ccccc1N1CCN(CC(=O)Nc2cccc(F)c2)CC1	n	n	n
COc1ccc(-n2c(-c3ccc(Cl)cc3)c[n+]3c2CCc2ccccc2-3)cc1	n	n	n
C[C@@H]1CN([C@@H](C)CO)C(=O)c2cc(C3=CCCCC3)cnc2O[C@@H]1CN(C)Cc1cccnc1	n	x	x
O=S(=O)(c1ccc(Cl)cc1)N1CCSC1c1ccco1 (stereo not given)	n	n	164.4
CC(C)NC(=O)Nc1ccc2c(c1)CC(=O)N([C@@H](C)CO)C[C@@H](C)[C@@H](CN(C)C(=O)Nc1ccc(C(F)(F)F)cc1)O2	n	x	x
COc1cccc(/C=N/NC(=O)Cn2nc(C)c([N+](=O)[O-])c2C)c1O	65	n	n
CCNC(=O)/C(C#N)=C/c1c(N2CCN(c3cccc(Cl)c3)CC2)nc2c(C)cccn2c1=O	n	n	n
O=C(Nc1cc(Cl)ccc1N1CCOCC1)c1cccnc1Cl	n	n	64
COc1ccc(/C(C)=N\NS(=O)(=O)c2ccccc2)cc1OC	n	n	n
O=C(NC1CCCCC1)c1ccc([N+](=O)[O-])cc1	n	n	92
Cc1ccc(S(=O)(=O)Nc2ccc3c(c2)C(=O)N([C@H](C)CO)C[C@H](C)[C@H](CN(C)C(=O)Cc2ccccc2)OCCCC[C@H](C)O3)cc1	n	x	x
C[C@H]1CN([C@@H](C)CO)C(=O)c2cc(NS(=O)(=O)c3ccccc3)ccc2O[C@@H]1CN(C)S(=O)(=O)c1ccccc1	n	x	x
O=C(Nc1nnc(-c2ccco2)o1)c1cccc(Cl)c1	n	n	n
CC(C)NC(=O)N(C)C[C@@H]1Oc2ccc(NC(=O)NC3CCCCC3)cc2C(=O)N([C@@H](C)CO)C[C@H]1C	n	x	x
C=CCC(C#Cc1ccccc1)[N+](C)(C)CC=C (stereo not given)	n	n	x
C1CCCC(NC2=NCCO2)CCC1	n	n	59.0
CSCC(O)Cn1ncc2ccccc2c1=O (stereo not given)	n	n	31
O=C(NC(=S)NNC(=O)c1ccccc1O)c1ccccc1	55	n	n
SMILES	ARNT-TACC3 inh	CAL PDZ FP-1	CAL PDZ FP-2
O=C(c1ccc(-c2ccccc2)cc1)N1CCN(c2ccccn2)CC1	n	n	78
COc1ccc(S(=O)(=O)Nc2ccc3c(c2)C(=O)N([C@H](C)CO)C[C@@H](C)[C@H](CN(C)C)OCCCC[C@H](C)O3)cc1	n	x	x
Cc1c(/C=N/N=C2\CCC3C4CCc5cc(O)ccc5C4CCC23C)cnn1C (stereo not given)	n	n	n
CNC[C@@H]1Oc2cc(C#CC3CCCC3)ccc2S(=O)(=O)N([C@@H](C)CO)C[C@H]1C	n	x	x
Cc1ccc(S(=O)(=O)Nc2ccc3c(c2)C(=O)N([C@@H](C)CO)C[C@@H](C)[C@@H](CN(C)C)OCCCC[C@H](C)O3)cc1	n	x	x
COc1ccc(NC(=O)Nc2ccc3c(c2)CC(=O)N([C@H](C)CO)C[C@@H](C)[C@H](CN(C)Cc2ccc(-c4ccccc4)cc2)O3)cc1	n	x	x
C[C@@H]1CN([C@@H](C)CO)S(=O)(=O)c2ccc(C#CC(C)(C)O)cc2O[C@@H]1CN(C)C(=O)CN(C)C	n	x	x
Cc1ccc(NC(=O)CN2CCCC2c2cccn2C)cc1C (stereo not given)	n	n	n
CC(C)(C)N(Cc1ccccc1)C(=O)c1cccs1	n	n	n
Cc1cc(C)n(-c2ccc([N+](=O)[O-])cc2-c2nn[nH]n2)n1	n	n	n
Cc1ccc(CCNC(=O)C2CCC(=O)N(Cc3cccc(F)c3)C2)cc1 (stereo not given)	n	n	59
O=C1C2C3C=CC(O3)C2C(=O)N1N=Cc1cccc2ccccc12 (stereo not given)	n	n	112
O=C(NC1CCCCCC1)c1cccc(N2CCCC2=O)c1	n	n	n
COc1cc2nc(Nc3ccc(C)c(C)c3)nc(N)c2cc1OC	50	n	n
COCC(=O)Nc1ccc2c(c1)[C@@H]1C[C@@H](CC(=O)NCC3CC3)O[C@H](CO)[C@@H]1O2	n	x	x

Bioassay records (PubChem)
